# Bioassay records deposited in PubChem BioAssay by several laboratories.
# Yeast life ext = extends the lifespan of yeast; hit rate 0.68% among 130,000; AID 775; S. cerevisiae growth with nicotinamide, OD615; deaD strain in restrictive glucose medium; inhibition of the nicotinamide effect, % at 10 µM;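 active = inhibition above a set limit, placed 3 SD over the median of all compounds, cut at about 26% in these data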
#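 Measured by: optical density (absorbance) at 615 nm; System: modified budding yeast, DeaD strain; Medium: restrictive CSMM-D dextrose medium; Timing: 4 h preincubation then 48 h treatment at 30 °C.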
# Measles CPE = protection of cells from measles virus | protection (pct of control), % at 4 µM | Measles virus-infected cells, CPE protection, absorbance | hit rate 1.5% among 140,000; in the data active = protection mostly above about 24%, no sharp cut-off; inactive = mostly below about 26%
# RAM network inh = yeast RAM network inhibition; S. cerevisiae dse1pr::URA3 reporter, 5-FOA growth OD615, 2 d; analog-sensitive cbk1-as2 kinase mutant strain; inhibition, % at 50 µM; hit rate 1.8% among 190,000;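 active = inhibition above a set limit, 3 SD over mean compound inhibition, cut at about 8.4% in these data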;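 also: inhibition rescues growth on 5-FOA so higher OD means more RAM inhibition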
# BB579 growth dn = yeast BB579 growth reduction in restrictive medium | S. cerevisiae BB579 growth, OD615, 48 h | inhibition, % at 10 µM | hit rate 0.51% among 140,000;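 active = inhibition above a set limit, 3 SD over the mean compound inhibition, cut at about 44% in these data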
#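 System: Saccharomyces cerevisiae DeaD strain BB579, replicative lifespan model yeast | Buffer or medium: Restrictive glucose-based CSMM-D medium | Times: 4 h preincubation and 48 h exposure at 30 °C | Detection: OD615 turbidity measurement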
# Hits are given with their value; . = inactive; / = not tested or not shown. In the library only some 3.8% were active in any assay of this set; here they are far more common.
SMILES,Yeast life ext,Measles CPE,RAM network inh,BB579 growth dn
Cc1cc(NC(=O)CCS(=O)(=O)c2nc(-c3ccccc3)cc(C(F)(F)F)n2)no1,/,.,.,.
COc1ccc(C=O)cc1COc1ccccc1F,.,.,.,.
C=CCOc1c(CNn2nnnc2N)cccc1OC,/,42.4,.,.
c1ccc(-c2nnc(CSc3nc4ccccc4[nH]3)o2)cc1,.,33.4,.,.
COc1ccc(/C=N/n2c(N)c(S(=O)(=O)c3cccs3)c3nc4ccccc4nc32)cc1OC,.,32,.,.
CC1(C)CC(=O)C(C(=O)Cc2ccccc2[N+](=O)[O-])C(=O)C1,58,.,.,.
N#C/C(=C\c1ccccc1)c1nc2ncccc2[nH]1,.,56,.,.
O=C(Nc1ccc(CN2CCCCC2)cc1)Nc1ccc(Br)cc1Cl,/,/,.,/
CCOc1cccc(C(=O)NC(=S)Nc2ccc(N3CCCC3)cc2)c1,.,.,11,.
CCCCNC(=O)/C(C#N)=C/c1cccnc1,46.1,.,.,.
CCC1=C/C(=C/c2sc3ccccc3[n+]2CC)CC(C)(C)C1,/,/,.,/
COC(=O)c1ccccc1NC(=O)CSc1nnc(-c2ccc(OC)cc2)n1C,/,.,.,.
Fc1ccc(-c2nnsc2Sc2ccccn2)cc1,/,/,.,/
Cc1ccc(OCc2nc(-c3ccc(Cl)cc3)n[nH]2)cc1,.,33,.,.
CCCn1nc(-c2ccccc2)c2nc3ccccc3nc21,.,.,9.6,.
NC(=O)C1CCN(C(=O)CC2(CC(=O)O)CCCCC2)CC1,/,/,.,/
COc1ccccc1OCC(=O)n1cc(C(=O)c2cc(Cl)cc(Cl)c2O)cn1,.,.,.,45
CC(C)Cc1cc(C(=O)O)n[nH]1,.,18.7,.,.
Cc1oc(-c2ccc3c(c2)OCCO3)cc1C(=O)O,/,.,.,89.8
Cc1cc(NC(=O)CSc2nnc(-c3ccncc3)n2-c2ccc(F)cc2)no1,/,/,.,/
COc1ccc(CN(C(=O)Cn2nnc(-c3ccc(C)o3)n2)C(C(=O)NCC2CCCO2)c2ccco2)cc1 (stereo not drawn),/,/,9.1,/
O=C(CCCN1C(=O)/C(=C/c2cccs2)SC1=S)Nc1ccccn1,/,/,.,/
C(=N\Nc1nc2ccccc2[nH]1)/c1ccc2c(c1)OCO2,/,/,.,/
COC(=O)/C=C1\SC(=NC(=O)c2cccc(Cl)c2)NC1=O,.,.,.,.
O=C(CCNC(=O)Cn1ccc2ccccc2c1=O)NCc1ccccn1,/,/,.,/
SMILES,Yeast life ext,Measles CPE,RAM network inh,BB579 growth dn
CCS(=O)(=O)N1CCC(c2nc(-c3ccc(C(F)(F)F)cc3)no2)CC1,.,.,.,.
O=C(c1ccc(Cl)cc1)c1c[nH]c(C(=O)C(Cl)(Cl)Cl)c1,.,.,.,84
Cc1c(NC(=O)c2noc(C(C)C)c2[N+](=O)[O-])c(=O)n(-c2ccccc2)n1C,.,29,.,.
CC1=[N+](C)N(c2ccccc2)C(=O)C1N=Cc1ccccc1Cl (stereo not drawn),.,.,.,.
CCOC(=O)C(=O)Nc1cc(Cl)ccc1C,.,.,.,.
CC(=O)Nc1ccc2nc(NC(=O)COc3ccccc3Cl)sc2c1,/,/,9.9,/
COc1ccc(CN(CC2CCC(C(=O)O)CC2)C(=S)Nc2ccc(C)c(Cl)c2)cc1 (stereo not drawn),/,/,.,/
COc1cc([N+](=O)[O-])ccc1NC(=O)C[n+]1cccc(C(C)=O)c1,/,/,.,/
CCCSc1nc2c(c(=O)n1CC)SC(C)C2 (stereo not drawn),.,93,.,.
CC(C)CNC(=O)CC(=O)N/N=C/c1cccs1,.,24.7,.,.
O=C(O)CC(NC(=O)Cc1ccc([N+](=O)[O-])cc1)c1ccc2c(c1)OCO2 (stereo not drawn),/,/,.,/
O=C(Nc1ccc2c(c1)OCO2)c1ccc(Cl)s1,.,54,.,.
C=CCSc1nc(N)c(C(=O)Nc2ccccc2)cc1C#N,.,.,9.8,.
